In PubChem BioAssay AID821 (SRMLSC, 2007) one finds EC50 data, which are given here for 40 compounds.

The source made the active and inactive calls.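 The calls were made as follows: active = compounds whose fitted half-maximal concentration for reducing fibroblast viability is 100 µM or lower; inactive = the rest.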

This assay concerns LL 47 lung fibroblast viability, ATP luminescence. Nature of the assay: LL 47 lung fibroblast growth inhibition, concentration-response, selectivity test for endothelial growth inhibitor program, cellular, luminescent ATP readout (AID 821). The essentials: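 Assay system: LL 47 human lung fibroblast cells | Amount: 1,150 cells/well | Schedule: 72 h exposure, 37 °C | Measured by: CellTiter-Glo luminescence | Measure: Percent viability relative to untreated wells, EC50 via 4-parameter fit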

As to `Cc1ccc(/C=N/Nc2ncc(Cl)cc2Cl)s1`, the EC50 was 15.2 µM. In the case of `O=C(c1nn2c(C(F)(F)F)cc(-c3ccco3)nc2c1Br)N1CCCc2ccccc21`, the EC50 is 4.78 µM. With `CCOC(=O)CSc1cccc2cccnc12` the figure was 12.6 µM; with `CC(C)CNC(=O)c1coc(=O)c(Br)c1`, 20.5 µM; with `CCC(=O)N1c2ccc(S(=O)(=O)CCC(=O)N3CCn4c3nc3ccccc34)cc2CC1C` (stereo not given), 9.63 µM. With `CCC(C)(C)NC(=O)C(c1ccc(C)o1)N(Cc1cccs1)C(=O)Cn1nnc2ccccc21` (stereo not given) the figure was 13.9 µM; with `CC1=CC(C)(C)Nc2ccc(OC(=O)CN3C(=O)C4CCCCC4C3=O)cc21` (stereo not given), 12.4 µM; with `CCc1ccc2c(c1)/C(=C/C(=O)c1cccs1)C(=O)N2`, 3.48 µM.

As to `COc1ccccc1-c1nnc2n1N=C(c1ccc(O)c(O)c1)CS2`, the EC50 was 2.68 µM. For the compound `CN(C)C(=O)CSc1cccc2cccnc12`, the EC50 is 13.7 µM. With `Oc1ccccc1-c1nnc(SCCN2CCOCC2)n1Cc1ccccc1` the figure was 1.48 µM; with `c1ccc(-c2nc3nonc3nc2-c2ccccc2)cc1`, 15.2 µM; with `CCC(C)(C)n1nnnc1C(c1cc2cc(C)cc(C)c2[nH]c1=O)N1CCN(Cc2ccc3c(c2)OCO3)CC1` (stereo not given), 9.88 µM. The value for `COc1cc(/C=C/c2ccc3cccc(OC)c3n2)c(OC(C)=O)c([N+](=O)[O-])c1` was 17.2 µM; that for `COc1ccc(Nc2nc(N3CCCC3)nc3ccccc23)c(OC)c1` was 14.4 µM; that for `O=c1[nH]c2cc3c(cc2cc1C(c1nnnn1Cc1ccccc1)N1CCCCCC1)OCCO3` (stereo not given) was 19.1 µM. With `Cc1cc(NC(c2cccnc2)c2ccc3cccnc3c2O)no1` (stereo not given), the EC50 was 2.93 µM.

Consider `COc1ccc(S(=O)(=O)N2N=C(C)Oc3ccccc3C2=O)cc1`, for which the EC50 was 19.5 µM. Turning to `Fc1ccc2c(Cl)c(-c3nnc(-c4cccs4)o3)sc2c1`, the EC50 was 11.4 µM. With `Cc1cccc(N2CCN(C(=O)Cn3sc4nc(C)cc(C)c4c3=O)CC2C)c1` (stereo not given) the figure was 9.93 µM. The value for `O=c1c(Cl)c(NCCCO)cnn1-c1nc2ccccc2[nH]1` was 6.3 µM; that for `CCOC(=O)c1c(CC(C)C)csc1NC=O` was 20.4 µM; that for `CCOC(=O)c1sc(SCC(=O)Nc2ccc(N(C)C)cc2)nc1N` was 11.8 µM.

As to `Cc1ccccc1NS(=O)(=O)c1ccc(N2CCCC2=O)cc1`, the EC50 was 16.3 µM.

As for `CN1CCN(Cc2cc(COCc3ccccc3)c3cccnc3c2O)CC1`, the EC50 is 2.92 µM. The value for `Oc1cccc2ccc(/C=C/c3cccs3)nc12` was 9.71 µM; that for `CCCCOc1ccc(C(=O)C(CN2CCOCC2)c2ccccc2)cc1` (stereo not given) was 6.5 µM.

With `O=S1(=O)C=C(Sc2nnc(-c3ccccc3)o2)c2ccccc21`, the EC50 is 1.71 µM. The value for `Cc1cc(C)c2c(=O)n(CC(=O)NCCCN3CCN(c4ccccc4F)CC3)sc2n1` was 10.2 µM; that for `COC(=O)C(CC(=O)c1ccc(Br)cc1)n1ccnc1` (stereo not given) was 14.7 µM.

Turning to `O=c1ccsn1Cc1ccccc1`, the concentration for a half-maximal effect (EC50) was 7.57 µM. Take `Cc1cc(NC(=O)CSc2nc3c(sc4ccccc43)c(=O)n2CCCN2CCOCC2)n[nH]1`: the EC50 was > 10 µM (inactive).

Regarding `Cc1sc2ncnc(NCC(C)(C)N3CCOCC3)c2c1C`, the EC50 was > 10 µM (inactive). The value for `O=C(Cn1c(=O)n(CCCC(=O)NC2CCCC2)c(=O)c2ccccc21)NCCC1=CCCCC1` was 19.4 µM. With `O=C(Cc1sc(-c2ccccc2Cl)nc1-c1ccccc1)Nc1ccc(F)cc1` the figure was 19.4 µM; with `CCN(CCNC(=O)C1CCN(Cc2nc(-c3ccc(Cl)cc3)oc2C)CC1)c1ccccc1`, 17.8 µM.

Consider `COc1ccc(-c2ccc(C#N)c(SCC(=O)Nc3sc4c(c3C#N)CCC4)n2)cc1OC`, for which the EC50 was 20.1 µM. Consider `Cc1nn(-c2nc3ccccc3s2)c(N)c1Sc1ccc(F)cc1`, for which the EC50 was 12.8 µM. For the compound `O=C(Oc1cccc2cccnc12)c1cccs1`, the EC50 was 4.21 µM. With `COCc1cc(=O)[nH]c(Nc2nc(C)c3ccccc3n2)n1` the figure was 20.3 µM.

In general, EC50 refers to the concentration at which the effect is half-maximal.
